Results pooled from the literature.
Compare with care: the assays were run in different laboratories. Converted amounts (≈) assume the structure as drawn.

SMILES | target or system | test | test system | setting | endpoint | result
COC(=O)C(Cc1ccccc1)n1c(C)nc2c(N)nc(N)nc21 (stereo not shown) | unidentified influenza virus | viral replication | A549, H1N1 PR8 | 24 h | IC50 | 0.039 µM
CCC1(c2ccc(N)cc2)CCC(=O)NC1=O (stereo not shown) | PC-3 | cell growth or viability, CCK-8 | – | 48 h | IC50 | > 50 µM
O=C(NCCCCCCCCNc1c2c(nc3ccccc13)CCCC2)c1ccccc1O | – | ABTS scavenging | – | 1 h | IC50 | 25.9 µM
Cc1nc2c(N)nc(N)nc2n1C(Cc1ccc(O)cc1)C(=O)O (stereo not shown) | unidentified influenza virus | viral replication | A549, H1N1 PR8 | 24 h | IC50 | 0.024 µM
CC(C)=CCC/C(C)=C/COc1cc(O)cc(O)c1C(=O)c1ccccc1 | – | ABTS scavenging | – | – | IC50 | 3750 µM
O=C(N/N=C1\C(=O)N(Cc2ccccc2)c2ccc(Cl)cc21)c1cc2ccccc2[nH]1 | A549 | cell growth or viability | – | – | IC50 | 0.76 µM
C[C@]12CCC(=O)C[C@@H]1CC[C@@H]1[C@@H]2CC[C@@]2(C)[C@H]1CC[C@]2(C)O | NIH3T3 | cell growth or viability, MTT | – | 24 h | IC50 | > 30 µM
O=C(c1cccc(F)c1)c1c[nH]c2ncc(-c3ccc(N4CCNCC4)nc3)cc12 | A549 | cell growth or viability, MTT | – | 10 µM, 48 h | viability | 62.8%
N#Cc1cc2c(-c3ccccc3)n[nH]c2c(Nc2ccccc2)n1 | PC-3 | cell growth or viability, MTS | – | 48 h | IC50 | 2.1 µM
O=c1c(O[C@@H]2O[C@H](CO)[C@H](O)[C@H](O)[C@H]2O)c(-c2ccc(O)c(O)c2)oc2cc(O)cc(O)c12 | – | ABTS scavenging, absorbance | – | 5 min | IC50 | 6.61 µM
O=C(NCCCNc1c2c(nc3ccccc13)CCCC2)c1ccccc1O | – | ABTS scavenging | – | 1 h | IC50 | 27.7 µM
Cc1nc2c(N)nc(=O)[nH]c2n1CC(=O)O | unidentified influenza virus | viral replication | A549, H1N1 PR8 | 24 h | IC50 | 0.039 µM
Cc1ccc(CN2C(=O)/C(=N\NC(=O)c3cc4ccccc4[nH]3)c3ccccc32)cc1 | A549 | cell growth or viability | – | 30 µM | inhibition | 91.9%
O=C(c1ccc(F)cc1)c1c[nH]c2ncc(-c3ccc(N4CCOCC4)nc3)cc12 | A549 | cell growth or viability, MTT | – | 10 µM, 48 h | viability | 77.1%
CCOC(=O)c1c(CSc2ccccc2)n(C)c2cc(Br)c(O)c(CN(C)C)c12.Cl.O | Punta Toro virus | cytopathic effect | – | – | MIC50 | > 100 µg/mL
Nc1ncnc2c([C@@H]3N[C@H](CO)[C@@H](O)[C@H]3O)c[nH]c12 | unidentified influenza virus | viral replication, inhibitor | MDCK | 29.6 µM | inhibition | 100%
COC(=O)C(Cc1ccccc1)n1c(C)nc2c(N)nc(=O)[nH]c21 (stereo not shown) | unidentified influenza virus | viral replication | A549, H1N1 PR8 | 24 h | IC50 | 0.34 µM
Oc1c(Cl)cc(Cl)c(Cl)c1Cc1c(O)c(Cl)cc(Cl)c1Cl | Betapolyomavirus hominis | viral replication, inhibitor, qPCR | Vero | 30 µM, 5 days | inhibition | ~70%
Cc1nc2c(N)nc(N)nc2n1C(Cc1ccccc1)C(=O)O (stereo not shown) | unidentified influenza virus | viral replication | A549, H1N1 PR8 | 24 h | IC50 | 0.21 µM
C[C@@H]1[C@H](O)[C@@H](C)/C=C/C=C/C=C/C=C/C=C/C=C/C=C/[C@H](O[C@@H]2O[C@H](C)[C@@H](O)[C@H](N)[C@@H]2O)C[C@@H]2O[C@](O)(C[C@@H](O)C[C@@H](O)[C@H](O)CC[C@@H](O)C[C@@H](O)CC(=O)O[C@H]1C)C[C@H](O)[C@H]2C(=O)O | Leishmania donovani | parasite growth | THP-1 | intracellular, amastigote | IC50 | 0.1 µg/mL
C[C@]1(COc2ccc(N3CCC(Oc4ccc(OC(F)(F)F)cc4)CC3)cc2)Cn2cc([N+](=O)[O-])nc2O1 | Leishmania donovani | parasite growth | – | promastigote | IC50 | 0.249 µM
CC(C)(C)OC(=O)N1CCN(c2ccc(-c3cnc4c(c3)c(C(=O)c3ccc(F)cc3)cn4CC3CC3)cn2)CC1 | A549 | cell growth or viability, MTT | – | 10 µM, 48 h | viability | 79.8%
COc1ccc(O)c(C(C)(C)C)c1 | – | ABTS scavenging | – | – | IC50 | 5.07 µg/mL
CC(C)(C)OC(=O)N1CCN(c2cc(-c3cnc4[nH]cc(C(=O)c5ccc(F)cc5)c4c3)ccn2)CC1 | A549 | cell growth or viability, MTT | – | 10 µM, 48 h | viability | 84.2%
N=C(N)c1ccc(OCCCCCOc2ccc(C(=N)N)cc2)cc1 | Leishmania donovani | parasite growth, resazurin | – | 72 h, promastigote | IC90 | 2 µg/mL (≈ 5.87 µM)
